Data taken from ChEMBL document CHEMBL1132437, “Synthesis and antimicrobial activity of 4H-4-oxoquinolizine derivatives: consequences of structural modification at the C-8 position” (1999).
In brackets after ≈: the same amount, converted by molar mass.

Tests used:
[1] = tested on: Staphylococcus aureus; assay: In vivo efficacy against Staphylococcus aureus NCTC 10649M in mouse; format: functional
Summary of the method: (§1)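 Mouse protection model: mice infected intravenously with 100-fold LD50 of the organism. Compound given by subcutaneous injection or oral gavage at 1 and 5 h after infection, over a dose range. Deaths tracked for 7 days post-inoculation. ED50 is the dose giving 50% survival of treated mice over the trial.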

[2] = tested on: Escherichia coli; assay: In vitro antibacterial activity against gram negative Escherichia coli KNK 437; format: functional
Summary of the method: (§2)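 Agar dilution MIC determination following the National Committee for Clinical Laboratory Standards recommendations.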

[3] = tested on: Streptococcus pneumoniae; assay: In vivo efficacy against Streptococcus pneumoniae ATCC 6303 in mouse protection test after s.c. administration.; format: functional; conditions: Streptococcus pneumoniae, sc; read-out: ED50; summary of the method: as §1
[4] = tested on: Burkholderia cepacia; assay: In vitro antibacterial activity against gram negative Pseudomonas cepacia 2961; format: functional; summary of the method: as §2
[5] = tested on: Streptococcus pyogenes; assay: In vitro antibacterial activity against gram positive Streptococcus pyogenes 930; format: functional; summary of the method: as §2
[6] = tested on: Pseudomonas aeruginosa; assay: In vitro antibacterial activity against gram negative P. aeruginosa DPHP 5263; format: functional; summary of the method: as §2
[7] = tested on: Staphylococcus aureus; assay: In vitro antibacterial activity against gram-positive Staphylococcus aureus NCTC 10649M; format: functional; summary of the method: as §2
[8] = tested on: Staphylococcus aureus; assay: In vitro antibacterial activity against gram-positive Staphylococcus aureus 1775; format: functional; summary of the method: as §2
[9] = tested on: Pseudomonas aeruginosa; assay: In vivo efficacy against Pseudomonas aeruginosa 5007 in mouse protection test after subcutaneous administration; format: functional; conditions: Pseudomonas aeruginosa, sc; read-out: ED50; summary of the method: as §1
[10] = tested on: Pseudomonas aeruginosa; assay: In vitro antibacterial activity against Gram-negative Pseudomonas aeruginosa 5007; format: functional; summary of the method: as §2
[11] = tested on: Enterococcus faecium; assay: In vitro antibacterial activity against gram-positive Enterococcus faecium ATCC 8043; format: functional; summary of the method: as §2
[12] = tested on: Mus musculus; assay: In vivo efficacy against Staphylococcus aureus NCTC 10649M in mouse protection test
[13] = tested on: Escherichia coli; assay: In vivo efficacy against Escherichia coli JUHL in mouse protection test after p.o. administration.; format: functional; conditions: Escherichia coli, po; read-out: ED50; summary of the method: as §1
[14] = tested on: Mus musculus; assay: In vivo efficacy against Streptococcus pneumoniae ATCC 6303 in mouse protection test after administration by oral gavage; format: functional; summary of the method: as §1
[15] = tested on: Escherichia coli; assay: In vivo efficacy against Escherichia coli JUHL in mouse protection test after subcutaneous administration; format: functional; conditions: Escherichia coli, sc; read-out: ED50; summary of the method: as §1
[16] = tested on: Staphylococcus aureus; assay: In vivo efficacy against Staphylococcus aureus NCTC 10649M in mouse protection test after p.o. administration.; format: functional; conditions: Staphylococcus aureus, po; read-out: ED50; summary of the method: as §1
[17] = tested on: Pseudomonas aeruginosa; assay: In vivo efficacy against Pseudomonas aeruginosa 5007 in mouse protection test after administration by oral gavage; format: functional; conditions: Pseudomonas aeruginosa, po; read-out: ED50; summary of the method: as §1
[18] = tested on: Mus musculus; assay: In vivo efficacy against Pseudomonas aeruginosa 5007 in mouse protection test after administration by oral gavage.; format: functional; summary of the method: as §1
[19] = tested on: Mus musculus; assay: In vivo efficacy against Pseudomonas aeruginosa 5007 in mouse protection test […]; format: functional; summary of the method: as §1
[20] = tested on: Mus musculus; assay: IIn vivo efficacy against Escherichia coli JUHL in mouse protection test after administration by oral gavage; format: functional; summary of the method: as §1
[21] = Staphylococcus aureus, read-out: ED50
[22] = Escherichia coli, read-out: MIC
[23] = Burkholderia cepacia, read-out: MIC
[24] = Streptococcus pyogenes, read-out: MIC
[25] = Pseudomonas aeruginosa, DPHP 5263, read-out: MIC
[26] = Staphylococcus aureus, NCTC 10649, read-out: MIC
[27] = Staphylococcus aureus, read-out: MIC
[28] = Pseudomonas aeruginosa, read-out: MIC
[29] = Enterococcus faecium, ATCC 8043, read-out: MIC

MIC [2, 22] [µg/mL]	MIC [4, 23] [µg/mL]	MIC [5, 24] [µg/mL]	MIC [6, 25] [µg/mL]	MIC [7, 26] [µg/mL]	MIC [8, 27] [µg/mL]	MIC [10, 28] [µg/mL]	MIC [11, 29] [µg/mL]	Compound	ED50 [1, 21] [mg/kg]	ED50 [3] [mg/kg]	ED50 [9] [mg/kg]	ED50 [13] [mg/kg]	ED50 [14] [mg/kg]	ED50 [15] [mg/kg]	ED50 [16] [mg/kg]	ED50 [17] [mg/kg]	other results
1.56 (≈ 3.99 µM)	1.56 (≈ 3.99 µM)	0.05 (≈ 0.128 µM)	25 (≈ 63.9 µM)	0.02 (≈ 0.0511 µM)	0.39 (≈ 0.996 µM)	1.56 (≈ 3.99 µM)	0.1 (≈ 0.255 µM)	Cc1c(N2CC[C@@H](NCCF)C2)c(F)cn2c(=O)c(C(=O)O)cc(C3CC3)c12		8	> 32	34.1	30.7	4.4	9.6	> 50	ED50 [12]: 2.1 mg/kg
6.2 (≈ 18.7 µM)	6.2 (≈ 18.7 µM)	6.2 (≈ 18.7 µM)	> 100	0.78 (≈ 2.35 µM)	> 100	6.2 (≈ 18.7 µM)	3.1 (≈ 9.33 µM)	Cc1c(N2CCCO2)c(F)cn2c(=O)c(C(=O)O)cc(C3CC3)c12	> 12					> 5			
0.2 (≈ 0.519 µM)	1.56 (≈ 4.05 µM)	0.1 (≈ 0.259 µM)	12.5 (≈ 32.4 µM)	0.02 (≈ 0.0519 µM)	0.78 (≈ 2.02 µM)	0.39 (≈ 1.01 µM)	0.1 (≈ 0.259 µM)	Cc1c(N2C[C@H](C3CC3)[C@@H](N)C2)c(F)cn2c(=O)c(C(=O)O)cc(C3CC3)c12	3	> 8	> 32	> 10	> 50	1.2	11.2	> 50	

Continued, compound first:

Compound	MIC [2, 22] [µg/mL]	MIC [4, 23] [µg/mL]	MIC [5, 24] [µg/mL]	MIC [6, 25] [µg/mL]	MIC [7, 26] [µg/mL]	MIC [8, 27] [µg/mL]	MIC [10, 28] [µg/mL]	MIC [11, 29] [µg/mL]	ED50 [1, 21] [mg/kg]	ED50 [3] [mg/kg]	ED50 [9] [mg/kg]	ED50 [13] [mg/kg]	ED50 [14] [mg/kg]	ED50 [15] [mg/kg]	ED50 [16] [mg/kg]	ED50 [17] [mg/kg]	other results
Cc1c(N2CCC[C@@H](NC3CC3)C2)c(F)cn2c(=O)c(C(=O)O)cc(C3CC3)c12	0.1 (≈ 0.25 µM)	6.2 (≈ 15.5 µM)	0.02 (≈ 0.0501 µM)	25 (≈ 62.6 µM)	0.01 (≈ 0.025 µM)	3.1 (≈ 7.76 µM)	0.78 (≈ 1.95 µM)	0.05 (≈ 0.125 µM)	1.8	> 16	> 32						
Cc1c(N2C[C@@H](N)[C@@H](C3CC3)C2)c(F)cn2c(=O)c(C(=O)O)cc(C3CC3)c12 (stereo in doubt; 3s)	0.2 (≈ 0.519 µM)	0.78 (≈ 2.02 µM)		12.5 (≈ 32.4 µM)		0.39 (≈ 1.01 µM)	0.39 (≈ 1.01 µM)	0.1 (≈ 0.259 µM)	1.5			6.6		3.7	3.4		MIC [5]: 0.1 µg/mL (≈ 0.259 µM); MIC [7]: 0.02 µg/mL (≈ 0.0519 µM)
Cc1c(N2CC[C@@H](C)[C@H](N)C2)c(F)cn2c(=O)c(C(=O)O)cc(C3CC3)c12									1	2.1	24.5	3	1	0.6	4.3		ED50 [18]: > 50 mg/kg
Cc1c(N2CC[C@@H]3NCCC[C@@H]32)c(F)cn2c(=O)c(C(=O)O)cc(C3CC3)c12	0.78 (≈ 2.02 µM)	25 (≈ 64.9 µM)	1.56 (≈ 4.05 µM)	100 (≈ 259 µM)	0.2 (≈ 0.519 µM)	12.5 (≈ 32.4 µM)	3.1 (≈ 8.04 µM)	3.1 (≈ 8.04 µM)	7		> 32			4.4	23.9		ED50 [19]: > 50 mg/kg; ED50 [20]: > 10 mg/kg
Cc1c(N2C[C@@H](N)[C@H](C3CC3)C2)c(F)cn2c(=O)c(C(=O)O)cc(C3CC3)c12 (stereo in doubt)										8	> 32	10	25	3.4	10.9	> 50	ED50 [12]: 1.5 mg/kg; MIC [2]: 0.2 µg/mL (≈ 0.519 µM); MIC [4]: 1.56 µg/mL (≈ 4.05 µM); MIC [5]: 0.05 µg/mL (≈ 0.13 µM); MIC [6]: 3.1 µg/mL (≈ 8.04 µM); MIC [7]: 0.05 µg/mL (≈ 0.13 µM); MIC [8]: 0.78 µg/mL (≈ 2.02 µM); MIC [10]: 0.39 µg/mL (≈ 1.01 µM); MIC [11]: 0.1 µg/mL (≈ 0.259 µM)
Cc1c(N2C[C@@H]3OCCN[C@@H]3C2)c(F)cn2c(=O)c(C(=O)O)cc(C3CC3)c12	0.78 (≈ 2.01 µM)	6.2 (≈ 16 µM)	0.1 (≈ 0.258 µM)	100 (≈ 258 µM)	0.002 (≈ 0.00516 µM)	0.78 (≈ 2.01 µM)	1.56 (≈ 4.03 µM)	0.1 (≈ 0.258 µM)	2.7					> 5			ED50 [1]: 4.8 mg/kg; ED50 [20]: > 20 mg/kg
